Consider 17 compounds from ChEMBL document CHEMBL1157074, “Hyaluronidase inhibitors from "Cimicifugae Rhizoma" (a mixture of the rhizomes of Cimicifuga dahurica and C. heracleifolia)” (J Nat Prod, 2010).

Some results are limits rather than exact numbers.

The experiment can be described thus: Inhibition of bovine testis hyaluronidase type 4 after 20 mins by modified Morgan-Elson method. Also noted: species or system Bos taurus. A digest of the protocol: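 Bovine testis hyaluronidase (Type IV-S, 400 NF units/mL stock) preincubated with sample in 0.1 mol/L acetate buffer pH 3.5, 20 min, 37 °C. Activated with 2.5 mmol/L CaCl2 for 20 min, then rooster-comb potassium hyaluronate (0.4 mg/mL stock) added for 40 min. Stopped with NaOH, boiled with boric acid, p-dimethylaminobenzaldehyde colour read at 585 nm. Percent inhibition corrected against blanks.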

`COc1ccc(/C=C/C(=O)O[C@H](C(=O)O)[C@](O)(Cc2ccc(O)c(O)c2)C(=O)O)cc1OC` [CIMICIFUGIC ACID G] gave an IC50 of 138 µM.

Take `O=C(/C=C/c1ccc(O)c(O)c1)O[C@H](C(=O)O)[C@](O)(Cc1ccc(O)cc1)C(=O)O` [CIMICIFUGIC ACID D]: the IC50 worked out at 153 µM.

Regarding `O=C(/C=C/c1ccc(O)c(O)c1)O[C@H](Cc1ccc(O)c(O)c1)C(=O)O` [ROSMARINIC ACID], the IC50 amounted to 545 µM.

For the compound `COc1cc(/C=C/C(=O)O[C@H](C(=O)O)[C@](O)(Cc2ccc(O)c(O)c2)C(=O)O)ccc1O[C@@H]1O[C@H](CO)[C@H](O)[C@H](O)[C@H]1O` [SHOMASIDE A], the midpoint of inhibition, the IC50, lay at 573 µM.

As to `COc1cc(/C=C/C(=O)O[C@H](C(=O)O)[C@](O)(Cc2ccc(O)cc2)C(=O)O)cc(OC)c1O` [CIMICIFUGIC ACID J], the IC50 was found to be 193 µM.

`O=C(O[C@H](C(=O)O)[C@](O)(Cc1ccc(O)c(O)c1)C(=O)O)c1ccc(O)cc1` [CIMICIFUGIC ACID H] displayed an IC50 of 525 µM.

In turn, `COc1cc(/C=C/C(=O)O[C@H](C(=O)O)[C@](O)(Cc2ccc(O)c(O)c2)C(=O)O)ccc1O` [CIMICIFUGIC ACID A] showed an IC50 of 112 µM.

`COc1cc(/C=C/C(=O)O[C@H](C(=O)O)[C@](O)(Cc2ccc(O)cc2)C(=O)O)ccc1O[C@@H]1O[C@H](CO)[C@H](O)[C@H](O)[C@H]1O` [SHOMASIDE B]: half-maximal inhibition (IC50) was put at 430 µM.

`COC(=O)C(O)C(Cc1ccc(O)cc1)(OC(=O)/C=C/c1ccc(O[C@@H]2O[C@H](CO)[C@@H](O)[C@H](O)[C@H]2O)c(OC)c1)C(=O)O` (some centres not stated) [SHOMASIDE D] returned an IC50 of more than 658 µM.

As for `O=C(/C=C/c1ccc(O)c(O)c1)O[C@H](C(=O)O)[C@](O)(Cc1ccc(O)c(O)c1)C(=O)O` [FUKINOLIC ACID], the IC50 is 144 µM.

Compound `COc1cc(/C=C/C(=O)O[C@H](C(=O)O)[C@](O)(Cc2ccc(O)cc2)C(=O)O)ccc1O` [CIMICIFUGIC ACID E] returned a half-inhibitory concentration (IC50) of 120 µM.

In the case of `COc1ccc(/C=C/C(=O)O[C@H](C(=O)O)[C@](O)(Cc2ccc(O)c(O)c2)C(=O)O)cc1O` [CIMICIFUGIC ACID B], the IC50 was 82 µM.

`COc1ccc(/C=C/C(=O)O[C@H](C(=O)O)[C@](O)(Cc2ccc(O)cc2)C(=O)O)cc1O` [CIMICIFUGIC ACID F] came in with an IC50 of 92 µM.

For the compound `O=C(/C=C/c1ccc(O)cc1)O[C@H](C(=O)O)[C@](O)(Cc1ccc(O)c(O)c1)C(=O)O` [CIMICIFUGIC ACID C], the IC50 was found to be 251 µM.

In the case of `COc1cc(OC(=O)/C=C/c2ccc(O[C@@H]3O[C@H](CO)[C@H](O)[C@H](O)[C@H]3O)c(OC)c2)ccc1CCO` [SHOMASIDE E], the IC50 is more than 790 µM.

Take `COc1cc(/C=C/C(=O)O[C@H](C(=O)O)[C@](O)(Cc2ccc(O)c(O)c2)C(=O)O)cc(OC)c1O` [CIMICIFUGIC ACID I]: the midpoint of inhibition, the IC50, lay at 143 µM.

The compound `COc1cc(/C=C/C(=O)O[C@H](C(=O)O)[C@](O)(Cc2ccc(O)cc2)C(=O)O)ccc1O[C@@H]1O[C@H](CO)[C@@H](O)[C@H](O)[C@H]1O` [SHOMASIDE C] showed an IC50 of 663 µM.
